Measurements taken from ChEMBL document CHEMBL1148024, “Novel inhibitors of fatty acid amide hydrolase” (Bioorg Med Chem Lett, 2007).
Active and inactive are the calls of the source. No cut-off for these calls is given here.

What was measured:
Cannabinoid receptor 2 = Cannabinoid receptor 2 (Homo sapiens, UniProt P34972); assay: Displacement of [3H]CP-55940 from CB2 receptor expressed in CHO cells; format: cell-based
[1] = molecular target: T1, Cytosolic phospholipase A2 (Homo sapiens, UniProt P47712); assay: Inhibition of cPLA2 activity
T1 sequence (P47712 whole entry): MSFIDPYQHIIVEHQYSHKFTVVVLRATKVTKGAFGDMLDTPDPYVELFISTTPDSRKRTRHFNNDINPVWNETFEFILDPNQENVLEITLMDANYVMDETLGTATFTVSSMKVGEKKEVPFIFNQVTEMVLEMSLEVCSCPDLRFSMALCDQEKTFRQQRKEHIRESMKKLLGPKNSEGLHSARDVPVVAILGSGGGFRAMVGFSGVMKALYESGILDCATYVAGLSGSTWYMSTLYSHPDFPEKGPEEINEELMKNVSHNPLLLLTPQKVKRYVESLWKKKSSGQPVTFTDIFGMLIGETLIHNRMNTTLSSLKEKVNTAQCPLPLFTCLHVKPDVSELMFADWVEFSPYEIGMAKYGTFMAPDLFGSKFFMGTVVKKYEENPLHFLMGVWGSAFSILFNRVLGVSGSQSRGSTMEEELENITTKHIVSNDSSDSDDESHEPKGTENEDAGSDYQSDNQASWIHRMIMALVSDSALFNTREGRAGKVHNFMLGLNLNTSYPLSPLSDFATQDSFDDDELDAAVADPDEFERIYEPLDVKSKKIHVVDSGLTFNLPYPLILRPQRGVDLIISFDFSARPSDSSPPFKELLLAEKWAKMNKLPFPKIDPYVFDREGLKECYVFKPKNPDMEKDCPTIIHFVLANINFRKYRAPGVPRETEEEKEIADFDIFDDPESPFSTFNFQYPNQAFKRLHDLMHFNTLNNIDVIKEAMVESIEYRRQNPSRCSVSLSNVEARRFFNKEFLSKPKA

[2] = molecular target: T2, Fatty-acid amide hydrolase 1 (Homo sapiens, UniProt O00519); assay: Inhibition of human FAAH expressed in H4 cells; format: cell-based
T2 sequence (O00519 whole entry): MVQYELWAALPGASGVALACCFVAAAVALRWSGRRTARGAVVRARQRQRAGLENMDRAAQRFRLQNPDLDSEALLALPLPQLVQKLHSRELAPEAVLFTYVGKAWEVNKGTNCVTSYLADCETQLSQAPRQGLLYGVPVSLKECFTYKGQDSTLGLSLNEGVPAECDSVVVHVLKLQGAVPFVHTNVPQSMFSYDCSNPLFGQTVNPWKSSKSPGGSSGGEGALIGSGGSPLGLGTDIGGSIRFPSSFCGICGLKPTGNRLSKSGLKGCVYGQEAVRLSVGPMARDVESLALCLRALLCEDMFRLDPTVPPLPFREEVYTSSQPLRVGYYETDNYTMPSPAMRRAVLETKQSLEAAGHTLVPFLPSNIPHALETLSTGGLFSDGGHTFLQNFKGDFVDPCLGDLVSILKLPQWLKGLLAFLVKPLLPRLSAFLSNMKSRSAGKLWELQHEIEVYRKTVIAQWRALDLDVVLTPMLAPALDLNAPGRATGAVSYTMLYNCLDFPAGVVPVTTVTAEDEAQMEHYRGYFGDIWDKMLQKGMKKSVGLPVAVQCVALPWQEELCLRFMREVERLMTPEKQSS
How it was run: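 Enzyme source: crude membrane homogenates from H4 cells transfected with human FAAH. Activity measured by a modified Omeir et al. method. IC50 taken from a four-parameter logistic fit of dose–response curves.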

Rattus norvegicus [3] = assay: Antinociceptive effect in rat persistent pain model assessed as suppression of formalin-induced paw flinches at 20 mg/kg, iv relative to control; format: functional, organism-based; design: dose 20 mg/kg
Rattus norvegicus [4] = assay: Antinociceptive effect in rat at 10 mg/kg, iv by thermal escape test; format: functional, organism-based; design: dose 10 mg/kg
How it was run: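 Rats were dosed iv with test compound at 0.1, 1 and 10 mg/kg, 15 min before exogenous anandamide (1 mg/kg, iv). Antinociception was read in the Hargreaves thermal escape test from 3 to 30 min after anandamide.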

Rattus norvegicus [5] = assay: Antinociceptive effect in rat persistent pain model assessed as suppression of formalin-induced paw flinches at 20 mg/kg, iv in presence of SR-141716A; format: functional, organism-based; design: dose 20 mg/kg
How it was run: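 CB1 antagonist SR141716A was given ip at 3 or 10 mg/kg at -30 min. Test compound (20 mg/kg) followed iv via jugular catheter at -15 min, then subcutaneous paw formalin at 0 min. Paw-flinch frequency was scored in Phase I (acute) and Phase II (persistent). Groups were compared with vehicle by Dunnett's test.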

Cannabinoid receptor 1 = Cannabinoid receptor 1 (Homo sapiens, UniProt P21554); assay: Displacement of [3H]CP-55940 from CB1 receptor expressed in HEK cells; format: cell-based, HEK293
Rattus norvegicus [6] = assay: Effect on neuropathic pain in rat chung model assessed as reversal of tactile allodynia at 20 mg/kg, iv; format: functional, organism-based; design: dose 20 mg/kg

Cannabinoid receptor 2, sequence (P34972 whole entry): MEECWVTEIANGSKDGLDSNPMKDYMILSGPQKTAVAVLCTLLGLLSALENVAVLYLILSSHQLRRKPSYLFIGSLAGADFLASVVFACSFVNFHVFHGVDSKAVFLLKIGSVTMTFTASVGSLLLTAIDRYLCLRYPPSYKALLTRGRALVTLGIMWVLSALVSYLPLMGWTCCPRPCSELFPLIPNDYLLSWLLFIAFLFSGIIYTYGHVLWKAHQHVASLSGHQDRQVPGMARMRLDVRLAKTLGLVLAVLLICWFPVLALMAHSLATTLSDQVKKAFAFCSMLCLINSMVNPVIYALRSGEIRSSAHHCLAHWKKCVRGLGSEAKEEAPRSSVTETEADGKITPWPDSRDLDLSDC
Cannabinoid receptor 1, sequence (P21554 whole entry): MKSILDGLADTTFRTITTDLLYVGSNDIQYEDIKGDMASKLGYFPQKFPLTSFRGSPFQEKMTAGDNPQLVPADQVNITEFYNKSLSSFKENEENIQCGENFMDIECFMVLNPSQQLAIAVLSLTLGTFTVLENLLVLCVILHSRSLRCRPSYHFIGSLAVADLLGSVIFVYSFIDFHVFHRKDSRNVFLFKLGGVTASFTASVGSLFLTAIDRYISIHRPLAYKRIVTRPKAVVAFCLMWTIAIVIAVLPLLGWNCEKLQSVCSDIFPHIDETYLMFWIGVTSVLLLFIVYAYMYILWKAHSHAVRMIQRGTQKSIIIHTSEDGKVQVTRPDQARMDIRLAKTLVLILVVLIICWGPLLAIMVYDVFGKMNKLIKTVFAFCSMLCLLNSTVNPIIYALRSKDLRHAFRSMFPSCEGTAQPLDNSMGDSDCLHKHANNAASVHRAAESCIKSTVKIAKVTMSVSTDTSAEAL

**Q.** Which Ki (Cannabinoid receptor 2) does the source give for `Cc1nc(-c2ccccc2)c(-c2ccccc2)n1CCCCCCNC(=O)Oc1ccccc1F` here?
**A.** 28000 nM

**Q.** And the Ki [1]?
**A.** 15000 nM

**Q.** What about the IC50 [2] of the same compound?
**A.** 2 nM

**Q.** What about the Activity (Rattus norvegicus [3]) of the same compound?
**A.** Active

**Q.** And the Activity (Rattus norvegicus [4])?
**A.** inactive

**Q.** What about the Activity (Rattus norvegicus [5]) of the same compound?
**A.** inactive

**Q.** And the Ki (Cannabinoid receptor 1)?
**A.** 23000 nM

**Q.** What about the Activity (Rattus norvegicus [6]) of the same compound?
**A.** Active

**Q.** With `CCOC(=O)CCCCOc1ccc(-n2cnc(-c3ccccc3)c2-c2ccccc2)cc1` as the compound, how does the IC50 [2] read?
**A.** > 10000 nM

**Q.** With `CNC(=O)CCCCCCn1c(C)nc(-c2ccccc2)c1-c1ccccc1` as the compound, how does the IC50 [2] read?
**A.** 1700 nM

**Q.** How did the IC50 [2] turn out when `CCCN(CCCCCCn1c(C)nc(-c2ccccc2)c1-c1ccccc1)C(=O)Oc1ccccc1F` was run?
**A.** > 100000 nM

**Q.** How did the IC50 [2] turn out when `Cc1nc(-c2ccccc2)c(-c2ccccc2)n1CCCCCC(NC(=O)Oc1ccccc1F)C(C)C` (centres undefined) was run?
**A.** 250 nM

**Q.** `CCOC(=O)CCCOc1cccc(-n2cnc(-c3ccccc3)c2-c2ccccc2)c1` was tested. Which IC50 [2] did it give?
**A.** 91 nM

**Q.** Which IC50 [2] does the source give for `COC(=O)COc1cccc(-n2cnc(-c3ccccc3)c2-c2ccccc2)c1` here?
**A.** 6500 nM

**Q.** How did the IC50 [2] turn out when `CCOC(=O)CC(CCCCCn1c(C)nc(-c2ccccc2)c1-c1ccccc1)C(C)C` (centres undefined) was run?
**A.** > 100000 nM

**Q.** For `CCC(CCCCCn1c(C)nc(-c2ccccc2)c1-c1ccccc1)NC(=O)Oc1ccccc1F` (centres undefined), which IC50 [2] is on record?
**A.** 30 nM

**Q.** For `COC(=O)COc1ccc(-n2cnc(-c3ccccc3)c2-c2ccccc2)cc1`, which IC50 [2] is on record?
**A.** 670 nM

**Q.** For `CCOC(=O)CCCCCCn1c(C)nc(-c2ccc(F)cc2)c1-c1ccc(F)cc1`, which IC50 [2] is on record?
**A.** 64 nM

**Q.** How did the IC50 [2] turn out when `Cc1nc(-c2ccccc2)c(-c2ccccc2)n1CCCCCCNC(=O)Nc1ccccc1` was run?
**A.** 10000 nM

**Q.** Which IC50 [2] does the source give for `Cc1nc(-c2ccccc2)c(-c2ccccc2)n1CCCCCCC(=O)N(C)C` here?
**A.** 970 nM

**Q.** Which IC50 [2] does the source give for `CNC(=O)NCCCCCCn1c(C)nc(-c2ccccc2)c1-c1ccccc1` here?
**A.** > 10000 nM

**Q.** How did the IC50 [2] turn out when `CCOC(=O)CC(CC)CCCCCn1c(C)nc(-c2ccccc2)c1-c1ccccc1` (centres undefined) was run?
**A.** 9900 nM

**Q.** `CCN(CCCCCCn1c(C)nc(-c2ccccc2)c1-c1ccccc1)C(=O)Oc1ccccc1F` was tested. Which IC50 [2] did it give?
**A.** > 100000 nM

**Q.** With `Cc1nc(-c2ccccc2)c(-c2ccccc2)n1CCCCCCNC(=O)Oc1ccccc1` as the compound, how does the IC50 [2] read?
**A.** 5.3 nM

**Q.** How did the IC50 [2] turn out when `CCc1nc(-c2ccccc2)c(-c2ccccc2)n1CCCCCCCC(=O)OC` was run?
**A.** 31 nM

**Q.** How did the IC50 [2] turn out when `CCOC(=O)CCCCCn1c(CC)nc(-c2ccccc2)c1-c1ccccc1` was run?
**A.** 32 nM

**Q.** Which IC50 [2] does the source give for `CCOC(=O)CC(C)CCCCCn1c(C)nc(-c2ccccc2)c1-c1ccccc1` (centres undefined) here?
**A.** 130 nM

**Q.** Which IC50 [2] does the source give for `CCOC(=O)CCCOc1ccc(-n2cnc(-c3ccccc3)c2-c2ccccc2)cc1` here?
**A.** 64 nM

**Q.** With `CCCCC/C=C\C/C=C\C/C=C\C/C=C\CCCC(=O)NCCO` as the compound, how does the Activity (Rattus norvegicus [4]) read?
**A.** inactive

**Q.** Which IC50 [2] does the source give for `Cc1nc(-c2ccccc2)c(-c2ccccc2)n1CCCCCC(C)NC(=O)Oc1ccccc1F` (centres undefined) here?
**A.** 4.2 nM

**Q.** How did the IC50 [2] turn out when `CCOC(=O)CCCCCCn1c(CC)nc(-c2ccccc2)c1-c1ccccc1` was run?
**A.** 11 nM

**Q.** How did the IC50 [2] turn out when `Cc1nc(-c2ccccc2)c(-c2ccccc2)n1CCCCCC(NC(=O)Oc1ccccc1F)c1ccccc1` (centres undefined) was run?
**A.** 110 nM

**Q.** For `Cc1nc(-c2ccc(F)cc2)c(-c2ccc(F)cc2)n1CCCCCCNC(=O)Oc1ccccc1F`, which IC50 [2] is on record?
**A.** 10 nM

**Q.** `Cc1nc(-c2ccc(F)cc2)c(-c2ccc(F)cc2)n1CCCCCCNC(=O)Oc1c(F)cccc1F` was tested. Which IC50 [2] did it give?
**A.** 24 nM
